Several values for one entry are separate records, joined by “and”; a condition that tells them apart may be missing. Equal entries are not always repeated. Where two headings read alike, the source gives them in different places.
Tests used:
bovine spleen ADA [1] = target: T1, bovine spleen ADA (Bos taurus, UniProt P56658); assay: HTS plate-reader fluorescence assay of ADA; format: biochemical; settings: 200 μM, initial MBP library screen, relative to negative control
T1 sequence (P56658 1-363): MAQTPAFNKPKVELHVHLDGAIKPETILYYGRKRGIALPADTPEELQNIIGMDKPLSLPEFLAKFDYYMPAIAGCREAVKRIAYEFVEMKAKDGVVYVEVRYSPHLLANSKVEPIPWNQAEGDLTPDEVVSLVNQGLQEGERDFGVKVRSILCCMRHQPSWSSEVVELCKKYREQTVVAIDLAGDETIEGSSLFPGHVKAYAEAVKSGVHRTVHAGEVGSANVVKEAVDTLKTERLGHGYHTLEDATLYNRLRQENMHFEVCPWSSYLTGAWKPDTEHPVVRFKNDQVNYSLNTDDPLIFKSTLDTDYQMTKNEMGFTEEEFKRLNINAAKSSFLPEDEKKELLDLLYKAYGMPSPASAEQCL

bovine spleen ADA [2] = target: T1, bovine spleen ADA; assay: Cuvette fluorescence assay of ADA; format: biochemical
Method in brief: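 Bovine spleen ADA, diluted to 1.15 U mL⁻¹ in 50 mM phosphate buffer pH 7.4 and kept on ice. Test compound (final 1–1000 µM, 0.1 µM for one analogue; DMSO stocks) and tzA (1 mM DMSO stock) were stirred 1 min in buffer in a quartz cuvette at 25.0 °C. ADA was then added. Emission at 410 nm (excitation 322 nm) was read every 10 s for 20 min.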

ADA [3] = settings: non-HTS assay format; ref 8e; cited from earlier work
ADA [4] = settings: ref Cristalli et al. 1a; cited from earlier work
[5] = converted from IC50 by Cheng-Prusoff, three independent experiments
[6] = cuvette, 25 °C, three independent experiments

| IC50 (bovine spleen ADA [2]) [µM] | Ki (bovine spleen ADA [2]) [µM] | Compound | percent inhibition of ADA (bovine spleen ADA [1]) | Ki (bovine spleen ADA [2]; [5]) [µM] | IC50 (bovine spleen ADA [2]; [6]) [µM] | also measured |
| --- | --- | --- | --- | --- | --- | --- |
|  |  | Oc1ccccc1-c1ncco1 [Compound 4, 2-oxazolyl phenol] | 61% | 215 ± 12 | 260 ± 14 |  |
| 194 ± 4 | 161 ± 3 | C[C@H]1CN=C(c2ccccc2O)O1 [Compound 6, (S)-2-(5-Methyl-4,5-dihydrooxazol-2-yl)phenol] |  |  |  |  |
|  |  | erythro-9-(2-hydroxy-3-nonyl) adenine [EHNA] |  |  |  | IC50 (ADA [3]): 0.023 ± 0.004 µM; Ki (ADA [3]): 0.019 ± 0.004 µM; Ki (ADA [4]): ~0.005 µM |
|  |  | Oc1ccccc1-c1ncc[nH]1 [Compound 3, 2-imidazolyl phenol] | ~ 83% and 83% | 77 ± 14 | 93 ± 17 |  |
| 188 ± 10 | 156 ± 8 | C[C@@H]1CN=C(c2ccccc2O)O1 [Compound 7, (R)-2-(5-Methyl-4,5-dihydrooxazol-2-yl)phenol] |  |  |  |  |

From article PMC7815202 (ChemMedChem, 2020)
